MrgX1 antag = antagonists of human MrgX1 receptor | 310,000 compounds, 1.3% hits | MRGX1-HEK293 calcium flux, Fluo-4, BAM8-22 antagonism; hits give low values | B-score at 10 µM | Q96LB2;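 active means calcium-response B-score plate-corrected more than 3 library SD below zero, starting fluorescence within 5 deviations, no agonist response on first addition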;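 further: peak minus trough fluorescence over baseline after final BAM8-22 challenge near maximal dose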
Target sequence (Q96LB2 whole entry, looked up): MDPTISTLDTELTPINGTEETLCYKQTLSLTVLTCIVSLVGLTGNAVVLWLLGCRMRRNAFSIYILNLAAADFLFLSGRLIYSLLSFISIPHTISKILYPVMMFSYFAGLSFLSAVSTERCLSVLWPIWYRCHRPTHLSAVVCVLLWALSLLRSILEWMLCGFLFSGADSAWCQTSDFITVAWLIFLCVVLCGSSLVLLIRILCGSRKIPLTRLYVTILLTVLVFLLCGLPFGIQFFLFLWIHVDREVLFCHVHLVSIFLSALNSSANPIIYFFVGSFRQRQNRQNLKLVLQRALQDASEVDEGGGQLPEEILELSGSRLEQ
RGS4 act = RGS4 potentiation or activation. AID 463111. 310,000 compounds, 0.92% hits. B-score at 10 µM. HEK293 M3R/inducible RGS4, carbachol calcium flux Fluo4; hits give low values;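 active means B-score of the integrated calcium signal more than 4 SD below the library mean, with starting fluorescence not abnormally high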;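 further: negative B-score means reduced calcium response which marks RGS4 activation or potentiation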
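System – HEK293 FlpIn-TREx cells, stable M3R, doxycycline-inducible RGS4 · Reagent – ECmax carbachol challenge · Times – compound preincubation 20 min at room temperature before agonist · Technique – Fluo4 fluorescence kinetic imaging of calcium · Measure – B score of integrated Fluo4 ratio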
MrgX1 PAM = human MrgX1 positive allosteric modulation, primary screen. 310,000 compounds, 0.63% hits. B-score at 10 µM. MrgX1-HEK293, Fluo-4 calcium flux, FDSS; hits give high values. Q96LB2;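 active means plate-corrected calcium response at least 3 library SD above typical, normal starting fluorescence, not activating the receptor alone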;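 further: compound read alongside a low EC10 to EC30 dose of BAM8-22 agonist; peak minus trough fluorescence over baseline measured at the second addition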
RGS4 block = human RGS4 inhibition | P49798 | HEK293 M3R/RGS4 inducible, Fluo-4 calcium flux; hits give high values; triggered by carbachol at its EC20 | B-score at 10 µM | 310,000 compounds, 0.45% hits | AID 463165;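 active means B-score, a plate-corrected calcium signal, over three deviations above library mean, with baseline fluorescence within five deviations of library mean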;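 further: RGS4 expression induced by doxycycline in cells with stable M3 receptor; B-score is computed from the integrated fluorescence ratio over baseline after carbachol; higher B-score means a larger calcium signal and so more RGS4 inhibition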
Target sequence (P49798 whole entry, looked up): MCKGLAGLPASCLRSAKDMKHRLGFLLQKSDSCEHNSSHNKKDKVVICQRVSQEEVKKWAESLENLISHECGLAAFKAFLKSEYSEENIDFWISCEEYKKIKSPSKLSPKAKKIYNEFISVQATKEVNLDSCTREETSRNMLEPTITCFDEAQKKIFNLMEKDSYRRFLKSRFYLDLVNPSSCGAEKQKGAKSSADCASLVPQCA
MrgX1 ag = human MrgX1 receptor agonism, primary screen. Q96LB2. MrgX1-HEK293 cells, Fluo-4 calcium fluorescence, agonist mode; hits give high values. B-score at 10 µM. 310,000 compounds, 0.44% hits. AID 588627;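 active means calcium response B-score plate-corrected fluorescence ratio at least 3 library SD, with starting fluorescence B-score inside 5 SD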
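Material: MrgX1-expressing HEK293 cells / Dosing: compound as first of three additions / Incubation: overnight seeding, then 1 h dark dye loading / Signal: Fluo-4 NW calcium fluorescence / Evaluation: B-scored fluorescence response ratio / Benchmarks: positive and negative control wells on each plate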
RGS4 act valid = confirmation of RGS4 activators. shares compounds with RGS4 act. HEK293 M3R/RGS4 inducible, carbachol calcium flux Fluo4. inhibition, % at 10 µM. 1,100 compounds, 89% hits;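 active means inhibition above 3 SD of the buffer control wells, cut at about 41% in these data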;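 further: signal is the integrated peak-minus-minimum Fluo4 fluorescence over baseline ratio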
RGS4 act ctr = activity in cells without induced RGS4 expression. inhibition, % at 10 µM. shares compounds with RGS4 act. 1,100 compounds, 82% hits. HEK293 M3R non-induced RGS4, Fluo4 calcium flux; after carbachol challenge at its EC90;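 active means inhibition exceeding 3 SD of buffer-only control wells, cut at about 26% in these data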;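 further: percent drop in integrated peak-minus-baseline over baseline Fluo4 ratio after carbachol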
* marks the source's active call; other numbers are inactive results; i = inactive; nt = no result given. Sampled rows, rich in hits. Any-hit rate of the full collection: about 3.5%.

SMILES | MrgX1 antag | RGS4 act | MrgX1 PAM | RGS4 block | MrgX1 ag | RGS4 act valid | RGS4 act ctr
CN(C)CCOC(=O)C1(c2ccccc2)CCCC1 | i | -8.5* | i | i | i | 92.0* | 90.8*
N#CC1=C2N=C(N)c3c(sc4c3CCCCC4)N2C2=C(C(=O)CCC2)C1c1ccccc1 (centres undefined) | i | i | i | i | i | nt | nt
N#Cc1ccsc1NC(=O)CCN1CCN(C(c2ccccc2)c2ccccc2)CC1 | i | -9.12* | i | i | i | 74.0* | 83.8*
O=C(COC(=O)c1cc(S(=O)(=O)N2CCOCC2)ccc1O)NCCc1ccccc1 | i | -9.5* | i | i | i | 0.0 | 0.0
CC(C)CC1CCCCC1OC(=O)CN1CCCCC1 (centres undefined) | i | -8.48* | i | i | i | 85.5* | 37.3*
COc1ccc(CCNC(=O)CCNC(=O)c2ccccc2Cl)cc1 | i | i | i | i | i | nt | nt
Cc1ccc(SCC(=O)Nc2ccc3c(c2)C(=O)N(C)C3=O)cc1 | i | i | i | i | i | nt | nt
Cn1nc(C(F)(F)F)c2cc(NC(=O)OCc3ccc(F)cc3)sc21 | i | -7.88* | i | i | i | 74.5* | 83.8*
CN(C(=O)c1ccccc1OCc1ccc(Cl)cc1)c1ccccc1 | i | -9.2* | i | i | i | 92.0* | 93.3*
COc1ccc(CC(=O)Nc2cccc(-c3nnc(-c4ccccc4)o3)c2)cc1OC | nt | -8.97* | nt | i | nt | 93.0* | 80.8*
Cc1ccc(OCCCCNC(C)c2ccccc2)c(C)c1 (centres undefined) | i | i | i | i | i | nt | nt
CN(C(=O)c1ccc(OC2CCN(CCc3ccccc3)CC2)cc1)C1CCCCC1 | i | -8.92* | i | i | i | 0.0 | 0.0
COC(=O)c1c(NC(=O)CC2SC(N)=NC2=O)sc2c1CCCC2 (centres undefined) | i | i | i | i | i | nt | nt
CCC(C(=O)OCC(=O)Nc1cc(Cl)cc(Cl)c1)c1ccccc1 (centres undefined) | i | -8.43* | i | i | i | 73.5* | 25.8*
COc1ccc(S(=O)(=O)NCCc2nnc3ccc(SCc4cccnc4)nn23)cc1 | i | i | i | i | i | nt | nt
Cc1cc(Nc2cccc(F)c2)nc(-c2ccccc2O)n1 | i | i | i | i | i | nt | nt
CCN(CC)CCNC(=O)c1ccc(NC(=O)c2cccc(S(=O)(=O)Nc3ccc(C)cc3)c2)cc1 | i | -11.8* | i | i | i | 92.0* | 68.8*
CCN(c1ccccc1)S(=O)(=O)c1ccc(OC)c(NC(=O)CCc2nc3ccccc3c(=O)[nH]2)c1 | i | -7.94* | i | i | i | 85.0* | 55.8*
Cc1cc(=O)n(C(NC(=O)c2ccccc2)C(=O)c2ccccc2)cn1 (centres undefined) | i | -9.25* | i | i | i | 0.0 | 0.0
CN1CCc2c1nc1ccccc1c2N=C1CCCN1Cc1ccccc1 | i | i | i | i | i | nt | nt
O=C1CCC(c2ccccc2)(C2CCN(Cc3ccccc3)CC2)C(=O)N1 (centres undefined) | i | -7.85* | i | i | i | 94.5* | 93.8*
CC(CN1CCCCC1)OC(=O)c1ccc2c(c1)OCCO2 (centres undefined) | i | -11.1* | i | i | i | 67.5* | 33.3*
Nc1c2c(nc3c1CCCC3)CCCC2 (tested in a mixture with another compound) | i | i | i | i | i | nt | nt
O=c1c2ccccc2cnn1Cc1nnc(-c2cccs2)o1 | i | i | i | i | i | nt | nt
COc1ccc(CN2CCOCCOCCN(Cc3ccc(OC)cc3)CCOCCOCC2)cc1 | i | i | i | i | i | nt | nt
SMILES | MrgX1 antag | RGS4 act | MrgX1 PAM | RGS4 block | MrgX1 ag | RGS4 act valid | RGS4 act ctr
CSC1=NCCN1C(=O)COc1ccc2ccccc2c1 | i | -9.5* | i | i | i | 0.0 | 0.0
CC1CCCN(CCCOc2ccc(Br)cc2Cl)C1 (centres undefined) | i | i | i | i | i | nt | nt
N#Cc1ccccc1NC(=O)c1ccc2c(Cl)c3c(nc2c1)CCCC3 | i | -8.09* | i | i | i | 72.5* | 47.3*
CC(C)CC(NC(=O)c1ccc(Cl)cc1)C(=O)OCC(=O)c1ccc2c(c1)NC(=O)CO2 (centres undefined) | i | -11.5* | i | i | i | 90.0* | 80.3*
COc1cccc(NC(=S)NC(=O)/C=C/c2ccc(F)cc2)c1 | i | i | i | i | i | nt | nt
Cc1cc(Cl)c(S(=O)(=O)N2CCN(c3ccccn3)CC2)cc1OCC(=O)NC1CCCCC1 | i | -8.01* | i | i | i | 92.0* | 74.8*
COc1ccc(C(=O)N/N=C/c2ccc3cccc(OCc4ccccc4)c3n2)cc1 | i | -11.4* | i | i | i | 91.0* | 47.3*
O=S(=O)(c1ccccc1)N1CCC(n2cnc3ccccc32)CC1 | i | i | i | i | i | nt | nt
CCc1ccccc1N/C(=N\S(=O)(=O)c1ccccc1)C(F)(F)F | i | i | i | i | i | nt | nt
Brc1ccc(C2=Nn3c(nnc3-c3cccnc3)SC2)s1 | i | i | i | i | i | nt | nt
COc1cccc(NC2=C(Cl)C(=O)OC2OC(=O)c2ccco2)c1 (centres undefined) | i | i | i | i | i | nt | nt
CCOC(=O)c1cc2c(ccn2C)n1Cc1ccccc1C | i | -8.8* | i | i | i | 84.5* | 39.8*
COc1ccc(-c2nn(-c3ccccc3)cc2C(=O)Nc2nccs2)cc1 | i | -8.72* | i | i | i | 68.0* | 0.0
COc1ccc(OC)c(/C=C/c2nc3ccccc3[nH]c2=O)c1 | i | -7.67* | i | i | i | 59.5* | 44.3*
CN=c1scc(-c2ccccc2F)n1/N=C(\C)c1cccnc1 | i | i | i | i | i | nt | nt
O=C(CN(CCc1ccccc1)S(=O)(=O)c1ccc(Br)cc1)N/N=C/c1ccc2c(c1)OCO2 | i | i | i | i | i | nt | nt
CCCc1cc(C(=O)Nc2cccc3ccccc23)n(C)n1 | i | i | i | i | i | nt | nt
COc1ccc(C)cc1S(=O)(=O)N1CCN(C(=O)c2ncoc2-c2ccc(C)cc2)CC1 | i | -8.18* | i | i | i | 82.0* | 31.8*

Screening data from PubChem BioAssay.
